Experiments:
[1] = Displacement of [3H]nicotin from nicotinic ACh receptor
Outline: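 Porcine brain membranes (sucrose/K+-phosphate pH 7.0/EDTA homogenate, 100,000 g pellet) incubated with 3H-nicotine and alkaloids (0.5 nM–10 mM) for 40 min at 20°; 1 mM nicotine defines nonspecific binding. Rapid filtration on BSA-presoaked glass fiber filters, saline washes, scintillation counting; triplicates. IC50 = concentration displacing 50% of specific binding.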

[2] = Displacement of [3H]quinuclidinyl benzilate from muscarinic ACh receptor
Outline: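 Porcine brain membranes (500 µg protein; 10 mM K+-phosphate pH 7.0, 1 mM EDTA) incubated with 3H-QNB and alkaloids (0.5 nM–10 mM) for 1 h at 20°; atropine blank for nonspecific binding. Stopped with ice-cold 0.9% NaCl, rapid glass-fiber filtration, three washes, scintillation counting; triplicates. IC50 = concentration displacing 50% of specific binding.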

Structure (SMILES)	IC50 [1] [µM]	IC50 [2] [µM]
CN1C[C@@H]2C[C@H](C1)c1cccc(=O)n1C2	0.05	417
O=C1[C@H]2C[C@@H](CN3CCCC[C@@H]23)[C@H]2CCCCN12	155	118
O=C1[C@H](O)CC[C@@H]2[C@H]3C[C@@H](CN12)[C@@H]1CCCCN1C3	190	74
O=C1CCC[C@@H]2[C@H]3C[C@@H](CN12)[C@@H]1C[C@H](O)CCN1C3	490	140
C=CC[C@H]1NC[C@H]2C[C@@H]1[C@H]1CC(=O)C=CN1C2 [ALBINE]	193	33
O=c1cccc2n1C[C@H]1C[C@@H]2CN2CCCC[C@H]12 [ANAGYRINE]	2100	132
C=CC[C@@H]1NC[C@@H]2C[C@H]1CN1C(=O)CCC[C@H]21 [ANGUSTIFOLINE]	> 500	25
O=c1cccc2n1C[C@@H]1CNC[C@H]2C1 [CYTISINICLINE]	0.14	400
O=C1CCC[C@@H]2[C@H]3C[C@@H](CN12)[C@@H]1CCCCN1C3 [LUPANINE]	5	114
OC[C@@H]1CCCN2CCCC[C@H]12 [LUPININE]	> 500	190
O=C1C=CN2C[C@@H]3C[C@@H](CN4CCCC[C@@H]34)[C@H]2C1 [MULTIFLORINE]	> 500	47
C1CCN2C[C@@H]3C[C@@H](CN4CCCC[C@@H]34)[C@H]2C1 [SPARTEINE]	331	21
C=CCCN1C[C@H]2C[C@@H](C1)[C@H]1CCCC(=O)N1C2 [TETRAHYDRORHOMBIFOLINE]	310	129

Reference: ChEMBL document CHEMBL1148066, “Binding of quinolizidine alkaloids to nicotinic and muscarinic acetylcholine receptors” (J Nat Prod, 1994)
